Assay results of several laboratories.
Target: Mitogen-activated protein kinase 7 (MAPK7, Homo sapiens, UniProt Q13164)

SMILES	read-out	mode	method	tested at	measurement	result
COc1ccc2[nH]c3c4[nH]c5ccc(OC)cc5c4c4c(c3c2c1)C(=O)NC4=O	binding			1 µM	remaining binding	69%
CC#CC(=O)N1CCC[C@H]1c1nc(-c2ccc(C(=O)Nc3ccccn3)cc2)c2c(N)nccn12	enzyme activity	inhibitor		1 µM	inhibition	0%
Cc1cc(O)c(-c2ccc([C@@H](C)CN(C)C)cc2)c2c1[nH]c(=O)c1sccc12	enzyme activity	inhibitor		0.1 µM	inhibition	-0.313%
CCCCC(=O)Nc1ccc(-c2ccc3ncn(CCC)c(=O)c3c2)cn1	binding		competition with immobilised ligand	0.5 µM	remaining binding	82%
C[C@]1(O)CCCN(c2nc(Nc3ccc(S(=O)(=O)N[C@H]4CC[C@H](CN5CCN(c6ccc(C7CCC(=O)NC7=O)cc6F)CC5)CC4)cc3Cl)ncc2C(F)(F)F)C1 (some centres unmarked)	binding		competition with immobilised ligand	1 µM	remaining binding	18%
C[C@H]1CC[C@H](n2c3cnccc3c3cnc(Nc4ccc5c(n4)CCN(C(=O)CO)C5)nc32)CC1	cell-free assay			1 µM	remaining signal	92%
CO[C@@H]1[C@H](N(C)C(=O)c2ccccc2)C[C@H]2O[C@]1(C)n1c3ccccc3c3c4c(c5c6ccccc6n2c5c31)C(=O)NC4	enzyme activity	inhibitor		1 µM	inhibition	0%
C[C@]1(O)CCCN(c2nc(Nc3ccc(S(=O)(=O)N[C@H]4CC[C@H](CN5CCN(c6ccc(C7CCC(=O)NC7=O)cc6F)CC5)CC4)cc3F)ncc2C(F)(F)F)C1 (some centres unmarked)	binding		competition with immobilised ligand	1 µM	remaining binding	37%
